Measured values gathered from unrelated publications.
Lines come from different studies, so protocols differ.
Target: Serine/threonine-protein kinase PknB (pknB, Mycobacterium tuberculosis, UniProt P9WI81)

SMILES	test	setting	remaining binding [%]
CNC(=O)[C@@H]1CC[C@@H](n2c(-c3ccc4cnccc4c3)nc3ccc(C(=O)NCc4cccc(C(N)=O)c4)cc32)C1	binding, competition with immobilised ligand	1 µM	96
CS(=O)(=O)N1CCCC(NC(=O)[C@H](CCC2CCCCC2)NC(=O)c2ccc(CNc3ncnc4c3nnn4-c3ccccc3)cc2)C1 (stereo partly drawn)	cell-free assay, competition with immobilised ligand	0.1 µM	90
c1cncc(-c2cccc(Nc3nccc(NC4CCCCC4)n3)c2)c1	binding, competition with immobilised ligand	10 µM	89
CCN1CCN(Cc2ccc(C(=O)Nc3ccc(C)c(Oc4ccc5c(c4)CC(=O)N5)c3)cc2C(F)(F)F)CC1	binding, competition with immobilised ligand	1 µM	100
COc1cc(-c2cn(C3CCc4c(F)cccc4N(CC(F)(F)F)C3=O)nn2)ccc1-n1cnc(C)c1 (stereo not drawn)	cell-free assay, competition with immobilised ligand	1 µM	82
COc1ccnn2ncc(-c3ccnc(N(C)C)n3)c12	binding	1 µM	100
CNC(=O)Nc1ccc2c(c1)[C@@]1(CC2)OC(=O)N(CC(=O)N(Cc2ccc(F)cc2)[C@@H](C)C(F)(F)F)C1=O	cell-free assay, competition with immobilised ligand	1 µM	84
COc1cnc(Nc2cccc(S(N)(=O)=O)c2)nc1N1CCN(c2ccccc2)C(=O)C1	binding, competition with immobilised ligand	1 µM	86
CN(CCCC(F)(F)F)c1nccc(-c2cnn3ncccc23)n1	binding	1 µM	89
CC1=C(C#N)C(c2ccc3c(c2)c(NC(=O)c2ccccc2C)nn3C)C(C#N)=C(C)N1	cell-free assay, competition with immobilised ligand	1 µM	97
C=CC(=O)N1CCC(C(=O)NCC(=O)N2CCN(c3nc(-c4cnc(N)nc4C(F)F)nc(N4CCOCC4)n3)CC2)CC1	binding, competition with immobilised ligand	1 µM	67
N[C@H]1CCN(c2nccc(-c3cnn4ncccc34)n2)C1	binding	1 µM	98
O=C(NCC1CCOCC1)c1n[nH]cc1NC(=O)c1c(F)cccc1F	binding, competition with immobilised ligand	1 µM	99
COc1ccc2c(c1)O[C@@H](c1ccc(OC)c(OC)c1)C[C@H]2NC(=O)C1(c2ccc3c(c2)OC(F)(F)O3)CC1	cell-free assay, competition with immobilised ligand	1 µM	85
C[C@@H]1CCN(c2nccc(-c3cnn4ncccc34)n2)C1	binding	1 µM	100
